Compounds with a hit are over-represented: about 3.3% of the library has one in this group of screens.
KCC2 mod: modulators of human KCC2 chloride dependent transport | KCC2 cells, thallium flux FluoZin-2 fluorescence | B-score of Tl+ flux slope (higher = more flux/activation; lower = inhibition) at 10 µM | 190,000 tested, 2.2% active;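 active = thallium flux slope and its plate-corrected score both differing from the plate sample mean at a set confidence after two filtering rounds, in either direction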;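 note: slope of fluorescence scaled to starting intensity during 10 to 20 s after thallium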
ABCB1 inh: inhibitors of human ABCB1 transporter, ABCG2 counter-screen; inhibition, % at 6.6 µM; CCRF-Adr cells, JC-1 efflux, flow cytometry; 190,000 tested, 0.067% active; in the data active = inhibition above about 40%;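 note: 0% = vehicle and 100% = reference inhibitor; higher value means more JC-1 retained so stronger ABCB1 efflux block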
ROMK primary: modulates human ROMK potassium channel activity; P48048; Tet-inducible ROMK, thallium flux fluorescence; actives lie on both sides; B-score at 10 µM; 130,000 tested, 2% active; AID 1918;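 active = signal ratio slope over the read window, or its plate-corrected B-score, at least 3 SD from the plate mean, either direction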;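 note: B-score of the F/F0 ratio slope over 7 to 12 s after thallium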
PMI act hi M6P: increases human PMI activity with near-saturating mannose 6-phosphate; P34949; coupled PMI enzyme assay, resazurin fluorescence, 20 min; active compounds read high; 1 = untreated enzyme, 0 = substrate-free blank; activation factor at 20 µM; 190,000 tested, 0.34% active; AID 1216;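 active = activation factor of 2 or more at 20 µM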
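test system = human PMI in coupled enzyme assay | medium = HEPES-buffered pH 7.4 with magnesium and detergent | also added = 1.0 mM mannose-6-phosphate substrate with 0.22 mM NADP+ | compound = 20 µM single dose | times = 20 min incubation at room temperature | measured by = resorufin fluorescence (Ex 544/Em 590 nm) from resazurin via diaphorase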
ABCG2 inh: blocks JC-1 efflux by human ABCG2 transporter; Q9UNQ0; IgMXP3 cells, flow cytometry; inhibition, % at 6.6 µM; 190,000 tested, 0.1% active;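 active = inhibition above 80%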;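 note: 0% = DMSO and 100% = nicardipine control wells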
Target sequence (Q9UNQ0 whole entry, looked up): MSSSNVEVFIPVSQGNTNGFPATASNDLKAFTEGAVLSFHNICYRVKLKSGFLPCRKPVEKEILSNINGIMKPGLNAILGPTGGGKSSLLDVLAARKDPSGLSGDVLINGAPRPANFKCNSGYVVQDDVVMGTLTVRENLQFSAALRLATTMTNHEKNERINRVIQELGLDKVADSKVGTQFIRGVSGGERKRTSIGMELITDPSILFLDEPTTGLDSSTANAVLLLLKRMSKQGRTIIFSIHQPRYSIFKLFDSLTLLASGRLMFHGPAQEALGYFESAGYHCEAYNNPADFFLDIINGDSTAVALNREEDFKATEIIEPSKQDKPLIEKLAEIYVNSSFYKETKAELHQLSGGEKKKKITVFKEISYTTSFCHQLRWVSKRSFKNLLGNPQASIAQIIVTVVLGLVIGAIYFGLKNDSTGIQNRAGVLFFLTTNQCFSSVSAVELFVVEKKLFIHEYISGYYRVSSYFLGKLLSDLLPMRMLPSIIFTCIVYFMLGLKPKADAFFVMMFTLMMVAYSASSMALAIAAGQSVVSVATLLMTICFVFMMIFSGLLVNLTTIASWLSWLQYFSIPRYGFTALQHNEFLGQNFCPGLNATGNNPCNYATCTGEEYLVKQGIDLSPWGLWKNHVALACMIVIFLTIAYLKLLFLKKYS
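Test system: IgMXP3 (ABCG2) plus far-red-tagged CCRF-Adr (ABCB1) cells. Reagent: JC-1 dye as substrate. Timing: 10 min exposure at 25 °C with rotation, no wash. Measured by: flow cytometric JC-1 green MFI at 530 nm. Read-out: percent efflux inhibition, scaled nicardipine 100% to DMSO 0%. Control set: nicardipine and DMSO wells.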
PMI act: increases human mannose-6-phosphate isomerase activity | P34949 | purified human PMI, coupled resazurin fluorescence, 20 min; active compounds read high; 1 = vehicle control, 0 substrate-free wells | activation factor at 20 µM | 190,000 tested, 0.005% active | AID 1214;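 active = activation factor of 2 or more at 20 µM, relative to plate controls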
KCC2 secondary: KCC2 (human) modulation, secondary assay; shares compounds with KCC2 mod; HEK293-KCC2, thallium flux, FluoZin2 fluorescence; active compounds read high; normalised thallium flux (F/F0 slope) at 10 µM; 3,700 tested, 15% active; AID 1713;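 active = thallium flux slope above the same plate's solvent-only control mean plus 3 SD; inconclusive = the two replicate wells disagree; inactive = no significant difference from solvent-only control wells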
KCC2 bumet counter: bumetanide-insensitive thallium flux in KCC2 cells with ouabain, counter-screen | AID 1714 | 3,700 tested, 49% active | shares compounds with KCC2 mod | HEK293-KCC2 + bumetanide/ouabain, thallium flux FluoZin2; active compounds read high | normalized thallium flux at 10 µM;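 active = thallium entry rate above the same plate's blocked-transporter control wells by more than 3 SD; inconclusive = the two repeat wells disagree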;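 note: raw slope of fluorescence over initial fluorescence between 10 and 20 s after thallium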
KCC2 sec2: KCC2 (human) modulation, second secondary assay | shares compounds with KCC2 mod | HEK293-KCC2, thallium flux FluoZin2 fluorescence; actives lie on both sides; F/F0 rise rate, 10–20 s post-thallium | normalized thallium flux at 10 µM | 3,700 tested, 23% active | AID 1715;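 active = thallium flux slope more than 3 SD above or below the plate's solvent-only control mean, mostly below; inconclusive = the two repeat wells disagreed; inactive = no significant shift from solvent-only controls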;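 note: raw slope with 0.1% DMSO as baseline and bumetanide as block control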
HEK293 Tl flux: parental HEK flux effect, counter-screen | AID 1716 | 3,700 tested, 46% active | shares compounds with KCC2 mod | HEK293 parental cells, thallium flux FluoZin2, ouabain; baseline-ratio fluorescence slope, 10–20 s after thallium | thallium flux rate (normalised fluorescence) at 10 µM;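 active = thallium flux rate significantly above the same plate's solvent-only control wells, beyond their mean plus 3 SD; inconclusive = the two replicate wells gave conflicting results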
KCC2 retest ouab: modulates human KCC2 on retest with ouabain; shares compounds with KCC2 mod; raw Tl+ flux slope (below DMSO = inhibition, above = activation) at 10 µM; HEK293-KCC2, thallium flux FluoZin2 fluorescence; bidirectional: low = inhibitor, high = activator; 3,700 tested, 48% active;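 active = thallium flux slope beyond 3 SD from same-plate DMSO control mean in most replicates, usually higher, sometimes lower; inconclusive = repeat tests gave conflicting results; inactive = no significant difference from controls in most replicates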;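 note: slope of initial-normalized fluorescence between seconds 10 and 20 after thallium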
HEK counter2: acts in parental HEK cells, second KCC2 counter-screen | shares compounds with KCC2 mod | HEK293 parental, thallium flux FluoZin-2 fluorescence slope | AID 1718 | thallium flux slope at 10 µM | 3,700 tested, 33% active;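 active = thallium flux slope above the same plate's solvent-control mean plus 3 SD in both duplicate wells; inconclusive = duplicate wells that disagreed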;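 note: run without ouabain in cells lacking the KCC2 cotransporter; slope of fluorescence scaled to its starting value between 10 and 20 s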
Starred values were filed as active, the others as inactive; ? = inconclusive; . = not tested or not shown.

SMILES	KCC2 mod	ABCB1 inh	ROMK primary	PMI act hi M6P	ABCG2 inh	PMI act	KCC2 secondary	KCC2 bumet counter	KCC2 sec2	HEK293 Tl flux	KCC2 retest ouab	HEK counter2
CC(C)CCN1CCN(Cc2ccc(C#CCCO)cc2)CC1CCO (centres undefined)	5.31*	0.8	.	0.9	1.4	0.9	0.0175	0.00426	0.0316	0.00814	0.0177	0.0105
Cc1cc(NC(=O)CN2C(=O)NC3(CCC(C)CC3)C2=O)no1 (centres undefined)	1.34	1.7	0.799	1	15.9	1	.	.	.	.	.	.
Cc1cc2nnn(-c3nnc(-c4ccccc4)c4ccccc34)c2cc1C	-1.49	1.7	.	1	10.1	1.1	.	.	.	.	.	.
Cc1c(Cl)sn(-c2ccc(Cl)cc2)c1=O	-5.88*	6.4	-2.54	1	43.3	0.4	0.00623	0.00477	0.0232*	0.00694	0.0116*	?
O=C(CCCc1nc2ccccc2s1)NCc1ccc(F)cc1	-3.95*	8.8	-1.22	1	6.6	1	0.0139*	0.0183*	0.034	0.0118*	0.0227	0.0124*
S=c1nc[nH]c2c1sc1nc(N3CCOCC3)c3c(c12)CCCC3	67.4*	-1.9	0.717	2*	-3.9	1.6	0.00943*	0.0893*	0.0689*	0.0817*	0.0739*	0.0624*
Cc1ccc(-c2nnc(SCC(=O)N/N=C/c3ccc(C)s3)n2-c2ccccc2)cc1	-0.859	1.7	.	1	40.2	0.9	.	.	.	.	.	.
Cc1ccc(C)c(/C=C/C(=O)c2ccccc(=O)c2O)c1	40.4*	-0.3	-2.07	1.2	-3.8	1.1	0.00614	0.067*	0.0607*	0.0623*	0.0618*	0.0513*
Cc1ccc(C)c(SCC(=O)Nc2cccc(S(=O)(=O)NC3=NCCCCC3)c2)c1	-1.96	0.3	-0.365	0.8	-1.5	0.9	.	.	.	.	.	.
Cc1ccccc1Cn1c(O)c(N=NC(=S)Nc2ccccc2F)c2ccccc21	9.56*	-0.9	-1.66	1	-2.1	0.9	?	0.0254*	0.036	?	?	?
O=C(CNC(=O)c1cccs1)NC1=NCCS1	2.86*	0.3	.	1	3.6	0.9	0.00573	0.00491	0.0302	0.00799	0.0191	0.011
O=C(Nc1nnc(-c2ccc(Cl)cc2)o1)Nc1ccccc1Cl	3.49*	0.1	.	0.9	1.0	0.9	0.00917	0.0263*	0.0345	?	0.0263	?
COc1cccc(CNS(=O)(=O)c2cn(C)cn2)c1	7.16*	-0.2	0.637	0.9	-4.1	0.9	0.00615	0.00459	0.0328	0.00758	0.019	0.0106
Cc1nn(C)c(Cl)c1S(=O)(=O)N1CCC(CO)(CCc2ccccc2)CC1	-0.912	0.7	-1.94	0.9	2.1	0.9	.	.	.	.	.	.
CC(C)COCC(O)CCC(=O)NNC(=S)Nc1ccccc1 (centres undefined)	0.0795	-0.6	1.16	0.9	-2.2	0.8	.	.	.	.	.	.
Cc1ccc(-n2cccc2/C=C2\C(=N)N3N=C(c4ccco4)SC3=NC2=O)cc1	3.89	0.1	1.87	1.2	0.7	1.1	.	.	.	.	.	.
Cc1ccc2c(Cl)cc(Cl)c(OCC(=O)Nc3ccc(C)c(S(=O)(=O)N(C)C)c3)c2n1	4.59*	4.0	.	0.7	68.2	0.8	0.00992	0.0168*	0.0335	0.0157*	0.0244*	0.0121
NC(=S)N/N=C1\CCOc2ccc(F)cc21	-0.575	.	.	.	.	.	.	.	.	.	.	.
COc1cccc(CN2CCN(c3nc4nonc4nc3N3CCCCC3)CC2=O)c1	.	9.0	.	0.9	14.3	0.9	.	.	.	.	.	.
Cc1[nH]n(-c2ccccc2)c(=O)c1/C=N/N1C(=O)c2ccc3c4c(ccc(c24)C1=O)CC3	11*	-1.6	.	1	-10.6	1.1	?	0.0209*	0.0319	0.0115*	?	0.0111
CCOc1ccccc1NC(=O)CSc1nnnn1Cc1ccccc1	-2.64*	1.5	-0.633	0.9	8.0	0.9	0.00725	0.00405	0.0279	0.00724	?	0.0094
Cc1cccc(C)c1NC(=S)N(Cc1cccs1)C1CCCC1	0.0123	0.3	0.82	0.8	6.0	0.9	.	.	.	.	.	.
NCC(=O)Nc1ccc(Cl)cc1C(=O)c1ccc[nH]1	-0.0141	.	.	.	.	.	.	.	.	.	.	.
N#C/C(=C(/O)CCl)c1nc(-c2ccccc2)cs1	-1.22	.	.	.	.	.	.	.	.	.	.	.
CSc1nsc(SC)c1C(=O)N1CCN(S(=O)(=O)c2ccc(C)cc2)C1C (centres undefined)	-0.485	0.8	.	1	1.2	1	.	.	.	.	.	.
SMILES	KCC2 mod	ABCB1 inh	ROMK primary	PMI act hi M6P	ABCG2 inh	PMI act	KCC2 secondary	KCC2 bumet counter	KCC2 sec2	HEK293 Tl flux	KCC2 retest ouab	HEK counter2
CC(C)c1ccc(CNC(=O)C(=O)Nc2nccs2)cc1	12.4*	0.6	0.00137	1	8.7	1.2	?	0.0191*	0.0348	0.0188*	?	0.0157*
O=C(Nn1c(O)c(C=C2N=c3ccccc3=N2)sc1=S)c1ccccc1Cl	-4.38*	-1.1	.	1.2	2.0	1.1	0.0169	0.00483	0.0203*	0.0077	0.0136	0.0118
Cc1ccc(-n2cccc2/C=C2/C(=N)N3C(=NC2=O)SN=C3S(C)(=O)=O)cc1	-3.65	-0.4	-0.235	1.2	-1.4	1.3	.	.	.	.	.	.
CCCN(CCC)S(=O)(=O)c1ccc(C(=O)Nc2nnc(-c3cc(OC)cc(OC)c3)o2)cc1	10.4*	-1.4	.	1.2	-7.6	1.2	0.00899	0.0205*	0.0362	?	0.0287*	0.0128
c1ccc(Nc2ncnc3[nH]ncc23)cc1	-0.031	.	-0.463	.	.	.	.	.	.	.	.	.
O=C(Cn1nnc(-c2ccccc2-n2cnnn2)n1)NCc1ccccc1	-3.98*	-0.8	.	0.9	0.7	0.9	0.00823	0.00458	?	0.00805	0.0186	0.0115
Cc1ccc(S(=O)(=O)Nc2cccc3cccnc23)cc1	13.4*	0.6	0.0323	0.8	1.8	0.8	?	0.0661*	0.0323	0.02*	0.0348*	?
COc1ccc2c(C)cc(=S)[nH]c2c1	8.03*	0.1	0.598	2.5*	5.5	1.6	0.0166	0.0155*	0.0295	0.0126*	0.0194	0.0145*

Screens: PubChem BioAssay, several laboratories
